Measured values reported in ChEMBL document CHEMBL4145646, “Macrophilones from the Marine Hydroid Macrorhynchia philippina Can Inhibit ERK Cascade Signaling” (J Nat Prod, 2018).
Calls of active or inactive are those of the source. No cut-off for these calls is given here.

How the values were obtained:
[1] = tested on: COLO 205; experiment: Growth inhibition of human COLO205 cells harboring B-Raf V600E mutant after 48 hrs by sulforhodamine B assay; format: functional, cell-based
Procedure, shortened: (§1)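 Tested in the NCI-60 human tumor cell line screen as DMSO solutions. Results analyzed with CellMiner bioinformatics tools.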

[2] = tested on: Malme-3M; experiment: Growth inhibition of human MALME-3M cells harboring B-Raf V600E mutant after 48 hrs by sulforhodamine B assay; format: functional, cell-based; procedure, shortened: as §1
[3] = tested on: SK-MEL-5; experiment: Growth inhibition of human SK-MEL-5 cells harboring B-Raf V600E mutant after 48 hrs by sulforhodamine B assay; format: functional, cell-based; procedure, shortened: as §1
[4] = tested on: MDA-MB-435; experiment: Growth inhibition of human MDA-MB-435 cells harboring B-Raf V600E mutant after 48 hrs by sulforhodamine B assay; format: functional, cell-based; procedure, shortened: as §1
[5] = biological target: Serine/threonine-protein kinase B-raf (Homo sapiens) (UniProt P15056); experiment: Inhibition of B-Raf (unknown origin) at 10 uM using inactive MEK as substrate pretreated for 20 mins followed by substrate addition and measured after 30 mins in presence of [gamma32P]ATP by autoradiography
Serine/threonine-protein kinase B-raf (Homo sapiens), sequence (P15056 whole entry): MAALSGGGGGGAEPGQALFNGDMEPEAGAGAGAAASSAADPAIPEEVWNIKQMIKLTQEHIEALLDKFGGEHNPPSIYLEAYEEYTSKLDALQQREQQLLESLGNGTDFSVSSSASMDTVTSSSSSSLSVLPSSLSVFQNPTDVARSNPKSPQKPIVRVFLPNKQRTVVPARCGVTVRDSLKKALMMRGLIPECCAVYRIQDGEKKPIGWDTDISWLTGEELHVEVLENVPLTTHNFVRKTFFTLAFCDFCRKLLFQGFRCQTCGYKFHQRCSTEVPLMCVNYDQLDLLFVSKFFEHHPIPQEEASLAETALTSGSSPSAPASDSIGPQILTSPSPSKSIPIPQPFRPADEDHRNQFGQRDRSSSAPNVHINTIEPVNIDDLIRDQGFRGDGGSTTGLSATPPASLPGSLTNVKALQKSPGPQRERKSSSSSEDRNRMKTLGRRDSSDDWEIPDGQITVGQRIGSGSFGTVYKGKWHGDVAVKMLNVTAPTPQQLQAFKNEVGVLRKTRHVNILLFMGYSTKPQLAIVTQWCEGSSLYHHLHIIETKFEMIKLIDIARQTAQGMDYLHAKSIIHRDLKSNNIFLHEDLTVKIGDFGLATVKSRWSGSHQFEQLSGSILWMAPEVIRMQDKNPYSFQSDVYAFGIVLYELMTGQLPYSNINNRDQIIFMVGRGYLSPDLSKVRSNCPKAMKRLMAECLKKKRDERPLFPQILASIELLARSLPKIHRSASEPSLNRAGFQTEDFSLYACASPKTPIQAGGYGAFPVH

[6] = biological target: RAF proto-oncogene serine/threonine-protein kinase (Homo sapiens) (UniProt P04049); experiment: Inhibition of C-Raf (unknown origin) at 10 uM using inactive MEK as substrate pretreated for 20 mins followed by substrate addition and measured after 30 mins in presence of [gamma32P]ATP by autoradiography
RAF proto-oncogene serine/threonine-protein kinase (Homo sapiens), sequence (P04049 whole entry): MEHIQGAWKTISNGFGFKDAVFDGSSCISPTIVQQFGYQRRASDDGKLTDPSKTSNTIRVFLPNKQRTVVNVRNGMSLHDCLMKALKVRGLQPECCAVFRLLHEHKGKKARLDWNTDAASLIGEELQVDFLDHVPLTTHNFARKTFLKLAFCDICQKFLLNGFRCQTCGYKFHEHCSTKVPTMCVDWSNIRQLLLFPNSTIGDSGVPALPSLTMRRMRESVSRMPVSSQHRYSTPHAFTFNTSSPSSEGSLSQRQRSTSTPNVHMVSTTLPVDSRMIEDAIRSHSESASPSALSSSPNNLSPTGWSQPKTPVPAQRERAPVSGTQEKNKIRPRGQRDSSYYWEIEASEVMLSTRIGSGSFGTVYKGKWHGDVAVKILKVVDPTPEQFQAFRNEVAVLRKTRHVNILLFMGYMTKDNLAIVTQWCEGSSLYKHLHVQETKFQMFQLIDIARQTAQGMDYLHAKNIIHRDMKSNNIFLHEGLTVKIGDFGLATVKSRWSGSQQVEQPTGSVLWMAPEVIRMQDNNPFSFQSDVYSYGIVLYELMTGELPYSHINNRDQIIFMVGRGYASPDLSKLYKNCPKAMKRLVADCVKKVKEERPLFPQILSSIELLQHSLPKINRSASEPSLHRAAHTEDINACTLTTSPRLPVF

[7] = biological target: Dual specificity mitogen-activated protein kinase kinase 1 (Homo sapiens) (UniProt Q02750); experiment: Inhibition of wild-type MEK1 (unknown origin) at 10 uM using inactive ERK2 as substrate pretreated for 20 mins followed by substrate addition and measured after 30 mins in presence of [gamma32P]ATP by autoradiography
Dual specificity mitogen-activated protein kinase kinase 1 (Homo sapiens), sequence (Q02750 whole entry): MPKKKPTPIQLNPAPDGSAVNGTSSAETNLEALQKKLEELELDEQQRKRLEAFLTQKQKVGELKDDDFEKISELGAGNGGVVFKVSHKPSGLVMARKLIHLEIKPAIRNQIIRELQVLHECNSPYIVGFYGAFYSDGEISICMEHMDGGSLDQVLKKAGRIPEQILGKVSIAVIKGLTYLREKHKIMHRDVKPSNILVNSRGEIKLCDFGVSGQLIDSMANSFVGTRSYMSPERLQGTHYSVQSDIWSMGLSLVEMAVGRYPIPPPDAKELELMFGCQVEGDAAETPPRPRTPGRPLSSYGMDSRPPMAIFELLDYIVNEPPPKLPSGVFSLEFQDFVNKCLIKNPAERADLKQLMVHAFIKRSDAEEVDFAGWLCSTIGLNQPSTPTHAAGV

[8] = species: Homo sapiens; experiment: Inhibition of ERK (unknown origin)
[9] = tested on: COLO 205; experiment: Down regulation of total ERK level in human COLO205 cells harboring B-Raf V600E mutant at 1 to 10 uM measured after 18 hrs by Western blot analysis; format: functional, cell-based
Procedure, shortened: (§2)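 Colo205 cells grown at 37 °C, 5% CO2 in RPMI-1640 with 10% FBS and 2 mM L-glutamine. Compounds added in DMSO (final 0.1% v/v), vehicle-only controls. Cells washed twice in ice-cold PBS, lysed in RIPA buffer (pH 8.0, with protease and phosphatase inhibitors). Lysates clarified, equalized for protein, then immunoblotted for B-Raf, C-Raf, ERK2, MEK1, pS217/221-MEK and pT202/Y204-ERK.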

[10] = biological target: T1, Dual specificity mitogen-activated protein kinase kinase; MEK1/2 (Homo sapiens) (UniProt P36507+Q02750); experiment: Increase in MEK phosphorylation in human COLO205 cells harboring B-Raf V600E mutant at 1 uM after 18 hrs by Western blot analysis; format: cell-based; procedure, shortened: as §2
T1 sequence (P36507 whole entry, looked up): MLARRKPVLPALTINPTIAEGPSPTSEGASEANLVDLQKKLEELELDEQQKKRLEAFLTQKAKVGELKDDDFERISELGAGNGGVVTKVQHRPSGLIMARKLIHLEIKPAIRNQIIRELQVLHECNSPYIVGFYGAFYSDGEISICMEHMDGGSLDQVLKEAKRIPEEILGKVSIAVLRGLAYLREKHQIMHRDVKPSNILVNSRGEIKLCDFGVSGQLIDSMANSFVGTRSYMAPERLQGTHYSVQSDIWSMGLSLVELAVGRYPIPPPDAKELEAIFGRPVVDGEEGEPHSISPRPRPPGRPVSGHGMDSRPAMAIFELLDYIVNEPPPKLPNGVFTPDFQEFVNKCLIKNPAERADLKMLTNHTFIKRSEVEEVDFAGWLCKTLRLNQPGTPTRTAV
T1 sequence (Q02750 whole entry, looked up): as the sequence (Q02750 whole entry) above

[11] = tested on: Serine/threonine-protein kinase B-raf (Homo sapiens), P15056 [V600E]; experiment: Increase in ERK phosphorylation in human COLO205 cells harboring B-Raf V600E mutant at 1 uM after 18 hrs by Western blot analysis; format: cell-based; procedure, shortened: as §2
Serine/threonine-protein kinase B-raf (Homo sapiens), P15056 [V600E], sequence (P15056 whole entry V600E): as the sequence (P15056 whole entry) above, with V600E counted along it

[12] = tested on: COLO 205; experiment: Effect on total B-Raf level in human COLO205 cells harboring B-Raf V600E mutant at 1 to 10measured after 18 hrs by Western blot analysis; format: functional, cell-based; procedure, shortened: as §2
[13] = tested on: COLO 205; experiment: Effect on total C-Raf level in human COLO205 cells harboring B-Raf V600E mutant at 1 to 10measured after 18 hrs by Western blot analysis; format: functional, cell-based; procedure, shortened: as §2
[14] = tested on: COLO 205; experiment: Effect on total MEK level in human COLO205 cells harboring B-Raf V600E mutant at 1 to 10measured after 18 hrs by Western blot analysis; format: functional, cell-based; procedure, shortened: as §2
[15] = tested on: COLO 205; experiment: Effect on total ERK level in human COLO205 cells harboring B-Raf V600E mutant at 1 to 10measured after 18 hrs by Western blot analysis; format: functional, cell-based; procedure, shortened: as §2
[16] = biological target: T1, Dual specificity mitogen-activated protein kinase kinase; MEK1/2 (Homo sapiens); experiment: Inhibition of MEK phosphorylation in human COLO205 cells harboring B-Raf V600E mutant at 1 to 10 uM after 18 hrs by Western blot analysis; format: cell-based; procedure, shortened: as §2

inhibition [5] | inhibition [6] | inhibition [7] | inhibition [8] | Activity [10] | Activity [11] | inhibition [16] | Structure (SMILES) | growth inhibition (GI) [1] | growth inhibition (GI) [2] | growth inhibition (GI) [3] | growth inhibition (GI) [4] | Activity [9] | Activity [12] | Activity [13] | Activity [14] | Activity [15]
inactive | inactive | inactive | inactive | Active | Active | – | N=C1C2=C(NCCS2)C(=O)c2[nH]cc(CO)c21 | Active | Active | Active | Active | inactive | – | – | – | –
inactive | inactive | inactive | inactive | – | – | – | CSC1=C(N)C(=O)c2[nH]cc(CO)c2C1=N | Active | Active | Active | Active | inactive | – | – | – | –
– | – | – | – | – | – | Active | CN(C)CCOc1ccc(-c2nc(-c3ccc4c(c3)CC/C4=N/O)c(-c3ccncc3)[nH]2)cc1 | – | – | – | – | – | inactive | inactive | inactive | inactive
inactive | inactive | inactive | inactive | Active | – | – | N=C1C2=C(NCC[S+]2[O-])C(=O)c2[nH]cc(CO)c21 (stereo unspecified) | – | – | – | – | inactive | – | – | – | –
